ChEMBL document CHEMBL1122637, “Synthesis and antiallergy activity of 10-oxo-10H-pyrido[1,2-a]thieno[3,2-d]pyrimidines and 10-oxo-10H-pyrido[1,2-a]thieno[3,4-d]pyrimidines” (1984)
Active and inactive are the calls of the source. The rule behind the calls is not given here.

These compounds were tested on Rattus norvegicus (assay: Compound was tested for antiallergic activity in the rat passive cutaneous anaphylaxis (PCA) model after intraperitoneal administration at a dose 5 mg/kg; I denotes Inactive at 30 mg/kg). Details: in the assay text read “Inactive at 5 mg/kg” for “Inactive at 30 mg/kg”.
Format: functional, organism-based
Outline: (§1)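 Rats passively sensitized by intradermal injection of antiserum dilutions at several back sites, 48 h before iv challenge with 1 mg ovalbumin in 1 mL saline with 0.25% Evans blue. Drug given ip as a suspension in 1% gum tragacanth/saline 10-15 min before challenge. Wheal diameter read 30 min later. Five rats per group. % inhibition taken against control minus extrapolated base value at the highest antiserum concentration. Student's t test.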

| Structure (SMILES) | inhibition |
| --- | --- |
| O=C(O)c1ccc2nc3c(c(=O)n2c1)CSC3 | inactive |
| O=c1c2c(nc3ccc(-c4nnn[nH]4)cn13)CCS2 | inactive |

What follows are compounds tested on Rattus norvegicus (assay: Antiallergic activity in the rat passive cutaneous anaphylaxis (PCA) model after intraperitoneal administration at a dose 5 mg/kg). Details: ip.
Format: functional
Outline: as §1

| Structure (SMILES) | inhibition in vivo at 5 mg/kg |
| --- | --- |
| O=C(Nc1nn[nH]n1)c1ccc2nc3cscc3c(=O)n2c1 | 49% |
| O=c1c2c(nc3ccc(-c4nnn[nH]4)cn13)CSC2 | 100% |
| O=C(O)c1ccc2nc3c(c(=O)n2c1)SCC3 | 46% |
| Cc1cc2c(=O)n3cc(-c4nnn[nH]4)ccc3nc2s1 | 100% |
| Cc1cc2nc3ccc(-c4nnn[nH]4)cn3c(=O)c2s1 | 51% |
| O=C(Nc1nn[nH]n1)c1ccc2nc3ccsc3c(=O)n2c1 | 100% |
| Cc1sc(C)c2c(=O)n3cc(-c4nnn[nH]4)ccc3nc12 | 47% |
| Cc1sc(C)c2c(=O)n3cc(C(=O)O)ccc3nc12 | 70% |
| Cc1cc2nc3ccc(C(=O)Nc4nn[nH]n4)cn3c(=O)c2s1 | 21% |
| O=C(O)c1ccc2nc3cscc3c(=O)n2c1 | 41% |
| Cc1cc2c(=O)n3cc(C(=O)Nc4nn[nH]n4)ccc3nc2s1 | 25% |
| Cc1cc2c(=O)n3cc(C(=O)O)ccc3nc2s1 | 100% |
| Cc1sc(C)c2c(=O)n3cc(C(=O)Nc4nn[nH]n4)ccc3nc12 | 50% |
| O=C(Nc1nn[nH]n1)c1ccc2nc3c(c(=O)n2c1)CSC3 | 33% |
| O=c1c2cscc2nc2ccc(-c3nnn[nH]3)cn12 | 100% |
| O=C(O)c1ccc2nc3ccsc3c(=O)n2c1 | 28% |
| Cc1cc2nc3ccc(C(=O)O)cn3c(=O)c2s1 | 61% |
| O=c1c2sccc2nc2ccc(-c3nnn[nH]3)cn12 | 70% |

Each compound was assayed on Rattus norvegicus (assay: Compound was tested for antiallergic activity in the rat passive cutaneous anaphylaxis (PCA) model after intraperitoneal administration at a dose 10 mg/kg). Details: ip.
Format: functional
Outline: as §1

| Structure (SMILES) | inhibition in vivo at 10 mg/kg |
| --- | --- |
| O=C(O)c1cc(=O)c2c(OCC(O)COc3cccc4oc(C(=O)O)cc(=O)c34)cccc2o1 [CROMOLYN SODIUM] | 89% |
